Source: ChEMBL document CHEMBL2380281, “Synthesis of proline analogues as potent and selective cathepsin S inhibitors” (Bioorg Med Chem Lett, 2013)
Calls of active or inactive are those of the source. No cut-off for these calls is given here.

Columns and labels:
Cathepsin S [1] = molecular target: T1, Cathepsin S (Homo sapiens, UniProt P25774); assay: Inhibition of human cathepsin-S
Target sequence in this assay (P25774 whole entry): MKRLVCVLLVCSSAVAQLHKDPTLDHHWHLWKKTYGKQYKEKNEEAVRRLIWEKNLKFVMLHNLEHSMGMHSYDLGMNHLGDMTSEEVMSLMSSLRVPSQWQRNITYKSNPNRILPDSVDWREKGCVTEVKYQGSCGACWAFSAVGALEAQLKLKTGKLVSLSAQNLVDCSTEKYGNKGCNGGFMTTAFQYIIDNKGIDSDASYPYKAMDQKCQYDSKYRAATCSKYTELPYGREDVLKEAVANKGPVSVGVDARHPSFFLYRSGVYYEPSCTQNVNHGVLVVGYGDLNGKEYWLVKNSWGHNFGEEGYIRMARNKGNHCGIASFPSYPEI

Cathepsin K = molecular target: T2, Cathepsin K (Homo sapiens, UniProt P43235); assay: Inhibition of human cathepsin-K
T2 sequence (P43235 whole entry): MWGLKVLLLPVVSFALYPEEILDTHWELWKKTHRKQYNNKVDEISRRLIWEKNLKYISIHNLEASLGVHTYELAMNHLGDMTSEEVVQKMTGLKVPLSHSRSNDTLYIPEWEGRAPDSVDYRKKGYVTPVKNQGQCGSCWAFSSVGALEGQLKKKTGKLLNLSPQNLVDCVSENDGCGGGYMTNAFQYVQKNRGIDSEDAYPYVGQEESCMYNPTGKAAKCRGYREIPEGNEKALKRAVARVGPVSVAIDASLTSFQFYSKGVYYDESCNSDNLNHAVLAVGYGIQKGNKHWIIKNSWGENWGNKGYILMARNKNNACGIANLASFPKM
How it was run: (§1)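 Human cathepsin B and K activity measured with a SensoLyte 520 cathepsin activity assay kit; LHVS as pan-cathepsin positive control.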

Cathepsin B = Cathepsin B (Homo sapiens, UniProt P07858); assay: Inhibition of human cathepsin-B; how it was run: as §1
Cytochrome P450 3A4 = Cytochrome P450 3A4 (Homo sapiens, UniProt P08684); assay: Inhibition of CYP3A4 (unknown origin) by fluorescence detection method; format: ADME
Cytochrome P450 3A4, sequence (P08684 whole entry): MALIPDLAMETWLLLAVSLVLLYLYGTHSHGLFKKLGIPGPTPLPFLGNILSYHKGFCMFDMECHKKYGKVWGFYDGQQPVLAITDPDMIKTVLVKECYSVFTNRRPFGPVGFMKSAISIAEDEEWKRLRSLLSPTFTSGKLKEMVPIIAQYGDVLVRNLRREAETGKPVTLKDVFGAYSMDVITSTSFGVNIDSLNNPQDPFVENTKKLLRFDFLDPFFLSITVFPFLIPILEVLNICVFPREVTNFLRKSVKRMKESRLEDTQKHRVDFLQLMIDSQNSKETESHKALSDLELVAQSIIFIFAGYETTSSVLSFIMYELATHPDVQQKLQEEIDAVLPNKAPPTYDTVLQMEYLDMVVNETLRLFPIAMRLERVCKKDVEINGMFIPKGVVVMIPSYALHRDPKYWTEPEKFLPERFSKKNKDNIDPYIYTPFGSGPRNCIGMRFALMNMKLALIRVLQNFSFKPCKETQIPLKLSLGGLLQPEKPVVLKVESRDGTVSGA

Cytochrome P450 2C19 = Cytochrome P450 2C19 (Homo sapiens, UniProt P33261); assay: Inhibition of CYP2C19 (unknown origin) by fluorescence detection method; format: ADME
Cytochrome P450 2C19, sequence (P33261 whole entry): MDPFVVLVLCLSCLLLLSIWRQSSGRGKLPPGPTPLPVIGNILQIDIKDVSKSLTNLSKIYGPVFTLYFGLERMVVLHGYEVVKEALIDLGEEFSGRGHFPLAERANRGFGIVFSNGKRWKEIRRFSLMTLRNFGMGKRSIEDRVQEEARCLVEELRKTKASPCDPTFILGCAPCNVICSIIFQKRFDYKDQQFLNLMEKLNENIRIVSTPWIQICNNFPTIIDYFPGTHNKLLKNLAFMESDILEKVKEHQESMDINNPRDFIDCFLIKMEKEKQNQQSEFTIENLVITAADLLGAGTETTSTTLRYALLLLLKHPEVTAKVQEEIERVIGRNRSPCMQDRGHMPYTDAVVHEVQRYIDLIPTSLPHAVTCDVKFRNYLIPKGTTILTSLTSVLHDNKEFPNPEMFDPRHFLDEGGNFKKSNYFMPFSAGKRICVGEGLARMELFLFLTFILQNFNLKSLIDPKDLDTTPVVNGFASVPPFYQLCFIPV

[2] = Cmax in Sprague-Dawley rat at 5 mg/kg, iv and 10 mg/kg, po; format: ADME, organism-based; settings: in vivo
How it was run: (§2)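 Male Sprague–Dawley rats, 7 weeks of age, received one oral dose of 10 mg/kg or one intravenous dose of 5 mg/kg (n = 3 each); pharmacokinetic parameters determined.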

Mus musculus = assay: Antiarthritic activity in DBA1/J mouse assessed as decrease in collagen-induced arthritis score and degree of paw swelling at 30 mg/kg, po qd for 14 days; format: functional, organism-based; set-up: dose 30 mg/kg
How it was run: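 Male DBA1/J mice (8 weeks, n = 7/group) immunized intradermally at tail base with bovine type II collagen in complete Freund's adjuvant, boosted 3 weeks later with collagen in incomplete Freund's adjuvant. Oral dosing once daily at 30 mg/kg in 10% hydroxypropyl-β-cyclodextrin/water, or vehicle, for 14 days. Arthritis score and paw swelling graded per paw every 2–3 days for 2 weeks from day 10 post-boost.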

[3] = Half life in ICR mouse at 5 mg/kg, iv and 10 mg/kg, po; format: ADME, organism-based; settings: in vivo
How it was run: (§3)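 Single dose given orally (10 mg/kg) or intravenously (5 mg/kg) to male ICR mice, 7 weeks old, n = 3 per route; pharmacokinetic parameters derived from these dosings.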

[4] = Cmax in beagle dog at 1 mg/kg, iv and 10 mg/kg, po; format: ADME, organism-based, Canis lupus familiaris; settings: in vivo
How it was run: (§4)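 Male beagle dogs aged 14 months dosed once, 10 mg/kg orally or 1 mg/kg intravenously, n = 3 per route; pharmacokinetic parameters calculated.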

[5] = Metabolic stability in dog liver microsomes assessed as compound remaining at 5 uM after 60 mins; format: ADME, Canis lupus familiaris, Microsome; settings: read-out: Stability
How it was run: (§5)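 Compound at 5 µM incubated 60 min with mouse, rat, dog or human liver microsomes, in duplicate; result given as percentage of parent remaining.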

Cytochrome P450 2D6 = Cytochrome P450 2D6 (Homo sapiens, UniProt P10635); assay: Inhibition of CYP2D6 (unknown origin) by fluorescence detection method; format: ADME
Cytochrome P450 2D6, sequence (P10635 whole entry): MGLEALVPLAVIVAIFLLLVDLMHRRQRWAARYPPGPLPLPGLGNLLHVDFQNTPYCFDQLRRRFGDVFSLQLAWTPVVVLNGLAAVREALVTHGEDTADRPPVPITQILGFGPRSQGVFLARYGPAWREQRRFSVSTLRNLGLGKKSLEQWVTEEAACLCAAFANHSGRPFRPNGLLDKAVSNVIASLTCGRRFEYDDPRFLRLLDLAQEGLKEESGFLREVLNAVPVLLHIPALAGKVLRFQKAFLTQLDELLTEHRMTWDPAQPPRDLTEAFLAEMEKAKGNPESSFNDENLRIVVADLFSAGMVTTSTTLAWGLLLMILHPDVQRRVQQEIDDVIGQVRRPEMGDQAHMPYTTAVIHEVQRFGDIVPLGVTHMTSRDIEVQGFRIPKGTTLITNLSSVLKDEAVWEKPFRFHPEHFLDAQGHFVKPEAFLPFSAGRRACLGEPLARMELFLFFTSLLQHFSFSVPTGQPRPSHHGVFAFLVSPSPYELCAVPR

[6] = AUC (0 to 24 hrs) in beagle dog at 1 mg/kg, iv and 10 mg/kg, po; format: ADME, organism-based, Canis lupus familiaris; settings: plasma; how it was run: as §4
[7] = Oral bioavailability in ICR mouse at 10 mg/kg; format: ADME, organism-based; settings: in vivo; how it was run: as §3
Cytochrome P450 1A2 = molecular target: T3, Cytochrome P450 1A2 (Homo sapiens, UniProt P05177); assay: Inhibition of CYP1A2 (unknown origin) by fluorescence detection method; format: ADME
T3 sequence (P05177 whole entry): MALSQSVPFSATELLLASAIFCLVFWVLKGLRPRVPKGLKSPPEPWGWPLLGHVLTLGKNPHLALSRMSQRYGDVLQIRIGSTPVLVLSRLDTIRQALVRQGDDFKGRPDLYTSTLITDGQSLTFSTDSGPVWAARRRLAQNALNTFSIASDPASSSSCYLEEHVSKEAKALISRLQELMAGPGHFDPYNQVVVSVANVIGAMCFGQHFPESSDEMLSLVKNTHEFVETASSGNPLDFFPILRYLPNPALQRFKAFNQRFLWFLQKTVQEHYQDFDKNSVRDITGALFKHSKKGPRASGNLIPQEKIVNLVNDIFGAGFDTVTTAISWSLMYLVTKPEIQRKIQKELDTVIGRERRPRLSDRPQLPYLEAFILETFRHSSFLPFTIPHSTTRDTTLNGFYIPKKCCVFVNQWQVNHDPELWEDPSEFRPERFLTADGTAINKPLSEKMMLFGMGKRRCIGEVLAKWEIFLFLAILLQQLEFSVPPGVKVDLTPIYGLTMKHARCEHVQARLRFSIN

[8] = AUC (0 to 24 hrs) in ICR mouse at 5 mg/kg, iv and 10 mg/kg, po; format: ADME, organism-based; settings: plasma; how it was run: as §3
[9] = Oral bioavailability in Sprague-Dawley rat at 10 mg/kg; format: ADME, organism-based; settings: in vivo; how it was run: as §2
Cytochrome P450 2C9 = Cytochrome P450 2C9 (Homo sapiens, UniProt P11712); assay: Inhibition of CYP2C9 (unknown origin) by fluorescence detection method; format: ADME
Cytochrome P450 2C9, sequence (P11712 whole entry): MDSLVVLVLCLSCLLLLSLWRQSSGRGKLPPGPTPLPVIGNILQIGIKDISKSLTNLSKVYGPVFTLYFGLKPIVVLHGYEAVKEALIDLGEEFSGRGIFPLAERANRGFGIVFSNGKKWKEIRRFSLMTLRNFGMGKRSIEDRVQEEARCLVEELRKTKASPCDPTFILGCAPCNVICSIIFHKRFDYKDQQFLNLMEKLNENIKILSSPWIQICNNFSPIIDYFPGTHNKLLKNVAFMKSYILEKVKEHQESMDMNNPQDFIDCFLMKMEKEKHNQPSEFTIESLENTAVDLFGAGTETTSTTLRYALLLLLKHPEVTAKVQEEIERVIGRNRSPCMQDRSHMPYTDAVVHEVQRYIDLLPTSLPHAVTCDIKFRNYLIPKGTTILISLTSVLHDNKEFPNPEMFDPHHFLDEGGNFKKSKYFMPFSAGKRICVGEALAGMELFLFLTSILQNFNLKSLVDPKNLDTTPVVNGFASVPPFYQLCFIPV

[10] = Oral bioavailability in beagle dog at 10 mg/kg; format: ADME, organism-based, Canis lupus familiaris; settings: in vivo; how it was run: as §4
Cathepsin S [11] = molecular target: T1, Cathepsin S; assay: Inhibition of cathepsin-S in human Jiyoye cells assessed as conversion of invariant chain Lip10 to CLIP; format: cell-based
How it was run: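 Jiyoye cells were stimulated with IFN-γ and treated with the inhibitor at 1, 10, 100 and 1000 nM, alongside untreated controls. The read-out was Lip10 accumulation.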
Target sequence in this assay (P25774 115-331 limits assumed): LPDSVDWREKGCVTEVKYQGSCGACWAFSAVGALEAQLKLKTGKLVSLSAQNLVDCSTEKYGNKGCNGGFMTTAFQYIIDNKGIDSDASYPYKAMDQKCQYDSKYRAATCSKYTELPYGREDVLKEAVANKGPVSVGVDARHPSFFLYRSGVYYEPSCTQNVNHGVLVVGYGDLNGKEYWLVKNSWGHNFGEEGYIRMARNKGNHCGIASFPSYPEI

[12] = Metabolic stability in mouse liver microsomes assessed as compound remaining at 5 uM after 60 mins; format: ADME, Microsome; settings: read-out: Stability; how it was run: as §5
[13] = Cmax in ICR mouse at 5 mg/kg, iv and 10 mg/kg, po; format: ADME, organism-based; settings: in vivo; how it was run: as §3
[14] = Metabolic stability in human liver microsomes assessed as compound remaining at 5 uM after 60 mins; format: ADME, Microsome; settings: read-out: Stability; how it was run: as §5
[15] = Metabolic stability in rat liver microsomes assessed as compound remaining at 5 uM after 60 mins; format: ADME, Microsome; settings: read-out: Stability; how it was run: as §5
[16] = Half life in Sprague-Dawley rat at 5 mg/kg, iv and 10 mg/kg, po; format: ADME, organism-based; settings: in vivo; how it was run: as §2
[17] = AUC (0 to 24 hrs) in Sprague-Dawley rat at 5 mg/kg, iv and 10 mg/kg, po; format: ADME, organism-based; settings: plasma; how it was run: as §2
[18] = Half life in beagle dog at 1 mg/kg, iv and 10 mg/kg, po; format: ADME, organism-based, Canis lupus familiaris; settings: in vivo; how it was run: as §4

`CCC(NC(=O)[C@@H]1C[C@@H](S(=O)(=O)c2ccccc2)CN1C(=O)c1ccncc1)C(=O)c1nc2ccccc2o1` (some centres undefined) showed an IC50 (Cathepsin S [1]) of 3.3 nM.
Compound `CCC(NC(=O)[C@@H]1C[C@@H](S(=O)(=O)c2ccccc2)CN1C(=O)c1ccccc1)C(=O)c1nc2ccccc2o1` (some centres undefined) has an IC50 (Cathepsin K) greater than 10000 nM, an IC50 (Cathepsin B) greater than 10000 nM and an IC50 (Cathepsin S [1]) of 3 nM.
In the case of `CC[C@H](NC(=O)[C@@H]1C[C@@H](S(=O)(=O)c2ccccc2)CN1C(C)=O)C(=O)c1nc2ccccc2o1`, the IC50 (Cytochrome P450 3A4) is reported as 9950 nM, the IC50 (Cytochrome P450 2C19) is reported as greater than 20000 nM and the Cmax [2] is reported as 3520 ng/mL. The Activity (Mus musculus) was “Active”, the half-life [3] was 1.6 h and the IC50 (Cathepsin K) was greater than 10000 nM. For the same compound, the Cmax [4] was 3820 ng/mL, the remaining at 1 h, 5 µM [5] was 47% and the IC50 (Cytochrome P450 2D6) was greater than 20000 nM. It also gave an AUC(0-t) [6] of 5050 ng·h/mL, a bioavailability [7] of 28.7% and an IC50 (Cytochrome P450 1A2) greater than 20000 nM. The AUC(0-t) [8] was 1030 ng·h/mL, the bioavailability [9] was 64.8% and the IC50 (Cytochrome P450 2C9) was 5000 nM. The bioavailability [10] was 48.6%, the inhibition (Cathepsin S [11]) was “Active” and the IC50 (Cathepsin B) was greater than 10000 nM. It also gave a remaining at 1 h, 5 µM [12] of 37%, a Cmax [13] of 1910 ng/mL and a remaining at 1 h, 5 µM [14] of 70%. For the same compound, the remaining at 1 h, 5 µM [15] was 37%, the half-life [16] was 2.1 h and the IC50 (Cathepsin S [1]) was 3.3 nM. For the same compound, the AUC(0-t) [17] was 7250 ng·h/mL and the half-life [18] was 3.7 h.
With `CCC(NC(=O)[C@@H]1C[C@@H](S(=O)(=O)c2ccccc2)CN1C(=O)C(F)(F)F)C(=O)c1nc2ccccc2o1` (some centres undefined) the IC50 (Cathepsin S [1]) was 2.7 nM.
With `CCC(NC(=O)[C@@H]1C[C@@H](S(=O)(=O)c2ccccc2)CN1c1ccccc1)C(=O)c1nc2ccccc2o1` (some centres undefined) the IC50 (Cathepsin S [1]) was 12.4 nM.
Work on `CC(=O)N1C[C@H](S(=O)(=O)c2ccccc2)C[C@H]1C(=O)NC(C(=O)c1nc2ccccc2o1)C(C)C` (some centres undefined) yielded an IC50 (Cathepsin S [1]) of 24.6 nM.
For `CCC(NC(=O)[C@@H]1C[C@@H](Oc2ccccc2)CN1C(C)=O)C(=O)c1nc2ccccc2o1` (some centres undefined), the IC50 (Cathepsin S [1]) was greater than 1000 nM.
`O=C(CNC(=O)[C@@H]1C[C@@H](S(=O)(=O)c2ccccc2)CN1C(=O)C1CCCCC1)c1nc2ccccc2o1` gave an IC50 (Cathepsin S [1]) of 36.6 nM.
Work on `CCC(NC(=O)[C@@H]1C[C@@H](S(=O)(=O)c2ccccc2)CN1)C(=O)c1nc2ccccc2o1` (some centres undefined) yielded an IC50 (Cathepsin S [1]) of 156 nM.
Compound `CCC(NC(=O)[C@@H]1C[C@@H](S(=O)(=O)c2ccccc2)CN1C(C)=O)C(=O)c1nc2ccccc2o1` (some centres undefined) has an IC50 (Cathepsin S [1]) of 3.3 nM.
In the case of `CCC(NC(=O)[C@@H]1C[C@@H](S(=O)(=O)c2ccc(-n3cccn3)cc2)CN1C(C)=O)C(=O)c1nc2ccccc2o1` (some centres undefined), the IC50 (Cathepsin S [1]) is reported as 3.2 nM.
For `CCC(NC(=O)[C@@H]1C[C@@H](S(=O)(=O)c2ccc(F)cc2)CN1C(C)=O)C(=O)c1nc2ccccc2o1` (some centres undefined), the IC50 (Cathepsin S [1]) was 3.2 nM.
Work on `CCC(NC(=O)[C@@H]1C[C@@H](S(=O)(=O)c2ccccc2)CN1C(=O)c1cccc(Cl)c1)C(=O)c1nc2ccccc2o1` (some centres undefined) yielded an IC50 (Cathepsin K) greater than 1000 nM, an IC50 (Cathepsin B) greater than 1000 nM and an IC50 (Cathepsin S [1]) of 1.1 nM.
For `CCC(NC(=O)[C@@H]1C[C@@H](S(=O)(=O)c2ccccc2Cl)CN1C(C)=O)C(=O)c1nc2ccccc2o1` (some centres undefined), the IC50 (Cathepsin S [1]) was 2.3 nM.
`CCC(NC(=O)[C@@H]1C[C@@H](S(=O)(=O)CC)CN1C(C)=O)C(=O)c1nc2ccccc2o1` (some centres undefined) gave an IC50 (Cathepsin S [1]) greater than 100 nM.
